target: T1, P-selectin (Homo sapiens, UniProt P16109); assay: In vitro inhibitory concentration against Selectin P in a cell-free binding assay
T1 sequence (P16109 whole entry): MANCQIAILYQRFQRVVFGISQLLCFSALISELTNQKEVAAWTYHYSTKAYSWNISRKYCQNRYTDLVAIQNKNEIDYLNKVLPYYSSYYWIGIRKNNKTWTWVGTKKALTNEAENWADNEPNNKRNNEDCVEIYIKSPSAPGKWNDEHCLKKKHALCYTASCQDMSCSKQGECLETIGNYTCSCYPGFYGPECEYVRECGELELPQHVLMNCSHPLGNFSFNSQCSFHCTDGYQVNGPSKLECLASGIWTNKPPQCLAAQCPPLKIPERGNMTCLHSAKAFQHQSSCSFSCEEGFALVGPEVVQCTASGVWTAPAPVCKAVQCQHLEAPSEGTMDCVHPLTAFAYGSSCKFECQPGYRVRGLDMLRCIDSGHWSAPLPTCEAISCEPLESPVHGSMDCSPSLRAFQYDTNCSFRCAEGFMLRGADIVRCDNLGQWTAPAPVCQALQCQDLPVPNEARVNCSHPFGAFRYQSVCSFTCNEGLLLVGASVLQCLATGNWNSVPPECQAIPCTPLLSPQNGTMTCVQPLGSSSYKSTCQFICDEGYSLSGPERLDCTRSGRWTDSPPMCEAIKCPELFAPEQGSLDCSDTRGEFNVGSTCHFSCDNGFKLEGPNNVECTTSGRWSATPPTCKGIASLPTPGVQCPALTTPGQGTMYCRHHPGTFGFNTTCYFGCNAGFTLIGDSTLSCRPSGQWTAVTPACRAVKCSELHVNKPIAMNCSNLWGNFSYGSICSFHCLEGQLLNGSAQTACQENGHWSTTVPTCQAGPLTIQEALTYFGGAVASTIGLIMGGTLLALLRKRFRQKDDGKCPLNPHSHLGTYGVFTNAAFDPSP
Summary of the method: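 Soluble P-selectin receptor globulin (lectin, EGF and two complement repeat domains fused to an Ig tail), premixed with HRP-conjugated goat anti-human IgG. The complex was incubated on sulfatide-coated ELISA plates with or without test compound, 0.5% DMSO final. Read-out was TMB colour at 450 nm. Eight 2-fold dilutions were tested, mean of duplicates, and IC50 was interpolated from the linear part of the log dose-response curve.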

Row | SMILES | IC50 [nM]
1 | CCCCCCCCCCCCC/C=C/[C@@H](OC(=O)c1ccccc1)[C@H](CO[C@@H]1O[C@@H](COS(=O)(=O)O)[C@@H](OC(C)=O)[C@H](OS(=O)(=O)O)[C@@H]1OC(=O)c1ccccc1)NC(=O)CCCCCCCCCCCCCCC | 1300
2 | CCCCCCCCCCCCC/C=C/[C@@H](OC(=O)c1ccccc1)[C@H](CO[C@@H]1O[C@@H](COS(=O)(=O)O)[C@@H](O)[C@H](O)[C@@H]1OS(=O)(=O)O)NC(=O)CCCCCCCCCCCCCCC | 900
3 | CCCCCCCCCCCCC/C=C/[C@@H](OC(=O)c1ccccc1)[C@H](CO[C@@H]1O[C@@H](CO)[C@@H](O)[C@H](OS(=O)(=O)O)[C@@H]1OS(=O)(=O)O)NC(=O)CCCCCCCCCCCCCCC | 100
4 | CCCCCCCCCCCCC/C=C/[C@@H](O)[C@H](CO[C@@H]1O[C@@H](CO)[C@@H](O)[C@H](OS(=O)(=O)O)[C@@H]1O)NC(=O)CCCCCCCCCCCCCCC | 600
5 | CCCCCCCCCCCCC/C=C/[C@@H](O)[C@H](CO[C@@H]1O[C@@H](CO)[C@@H](O)[C@H](O)[C@@H]1OS(=O)(=O)O)NC(=O)CCCCCCCCCCCCCCC | 2500
6 | CCCCCCCCCCCCC/C=C\C(O)C(CO)NC(=O)O[C@@H]1O[C@H](CO)[C@H](O)[C@H](O)[C@H]1O (some centres not stated) [GALACTOCEREBROSIDE] | > 50000

Second part, the compound after the results:

Row | IC50 [nM] | SMILES
7 | 100 | CCCCCCCCCCCCC/C=C/[C@@H](O)[C@H](CO[C@@H]1O[C@@H](CO)[C@@H](O)[C@H](OS(=O)(=O)O)[C@@H]1OS(=O)(=O)O)NC(=O)CCCCCCCCCCCCCCC
8 | 12000 | CCCCCCCCCCCCC/C=C/[C@@H](O)[C@H](CO[C@@H]1O[C@@H](COS(=O)(=O)O)[C@@H](O)[C@H](O)[C@@H]1O)NC(=O)CCCCCCCCCCCCCCC
9 | 2400 | CCCCCCCCCCCCC/C=C/[C@@H](O)[C@H](CO[C@@H]1O[C@@H](COS(=O)(=O)O)[C@@H](O)[C@H](OS(=O)(=O)O)[C@@H]1O)NC(=O)CCCCCCCCCCCCCCC
10 | 1200 | CCCCCCCCCCCCC/C=C/[C@@H](O)[C@H](CO[C@@H]1O[C@@H](COS(=O)(=O)O)[C@@H](O)[C@H](O)[C@@H]1OS(=O)(=O)O)NC(=O)CCCCCCCCCCCCCCC
11 | 12500 | CCCCCCCCCCCCC/C=C/[C@@H](O)[C@H](CO[C@@H]1O[C@@H](CO)[C@@H](OS(=O)(=O)O)[C@H](O)[C@@H]1O)NC(=O)CCCCCCCCCCCCCCC
12 | 1700 | CCCCCCCCCCCCC/C=C/[C@@H](O)[C@H](CO[C@@H]1O[C@@H](COS(=O)(=O)O)[C@@H](OS(=O)(=O)O)[C@H](O)[C@@H]1O)NC(=O)CCCCCCCCCCCCCCC

— ChEMBL document CHEMBL1130175, “Sulfated galactocerebrosides as potential antiinflammatory agents” (J Med Chem, 1997)
